According to ChEMBL document CHEMBL4715736, “Identification of anticancer agents based on the thieno[2,3-b]pyridine and 1H-pyrazole molecular scaffolds” (2016):

Experiments:
Type in all cases: functional
[1] = system: OVCAR-3; assay: Growth inhibition of human OVCAR-3 cells assessed as cell growth at 0.1 uM incubated for 48 hrs by sulforhodamine B assay relative to control; details: read-out: Activity
[2] = system: BT-549; assay: Growth inhibition of human BT-549 cells assessed as cell growth at 100 uM incubated for 48 hrs by sulforhodamine B assay relative to control; details: read-out: Activity
[3] = system: MDA-MB-468; assay: Growth inhibition of human MDA-MB-468 cells assessed as cell growth at 100 uM incubated for 48 hrs by sulforhodamine B assay relative to control; details: read-out: Activity
[4] = system: Malme-3M; assay: Growth inhibition of human Malme-3M cells assessed as cell growth at 100 uM incubated for 48 hrs by sulforhodamine B assay relative to control; details: read-out: Activity
[5] = system: SNB-19; assay: Growth inhibition of human SNB-19 cells assessed as cell growth at 1 uM incubated for 48 hrs by sulforhodamine B assay relative to control; details: read-out: Activity
[6] = system: SW-620; assay: Growth inhibition of human SW-620 cells assessed as cell growth at 1 uM incubated for 48 hrs by sulforhodamine B assay relative to control; details: read-out: Activity
[7] = system: HOP-92; assay: Growth inhibition of human HOP-92 cells assessed as cell growth at 100 uM incubated for 48 hrs by sulforhodamine B assay relative to control; details: read-out: Activity
[8] = system: MCF7; assay: Growth inhibition of human MCF7 cells incubated for 48 hrs by sulforhodamine B assay; details: for CC50: read-out: LC50 (the source's name)
Method in brief: (§1)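 NCI60 panel at the NCI Developmental Therapeutics Program. Only compounds active in the 10 µM screen went to dose-response testing. GI50, the concentration giving 50% of maximal inhibition of proliferation, and TGI, the concentration giving total growth inhibition, were derived from the dose-response curves.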

[9] = system: SW-620; assay: Growth inhibition of human SW-620 cells assessed as cell growth at 100 uM incubated for 48 hrs by sulforhodamine B assay relative to control; details: read-out: Activity
[10] = system: 786-0; assay: Growth inhibition of human 786-0 cells assessed as cell growth at 100 uM incubated for 48 hrs by sulforhodamine B assay relative to control; details: read-out: Activity
[11] = system: M14; assay: Growth inhibition of human M14 cells assessed as cell growth at 100 uM incubated for 48 hrs by sulforhodamine B assay relative to control; details: read-out: Activity
[12] = system: OVCAR-4; assay: Growth inhibition of human OVCAR-4 cells assessed as cell growth at 0.1 uM incubated for 48 hrs by sulforhodamine B assay relative to control; details: read-out: Activity
[13] = system: ACHN; assay: Growth inhibition of human ACHN cells incubated for 48 hrs by sulforhodamine B assay; details: for CC50: read-out: LC50 (the source's name)
Method in brief: (§2)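 NCI Developmental Therapeutics Program NCI60 panel. Compounds that were active in the 10 µM one-dose screen went on to dose–response testing. Growth at each concentration is expressed relative to untreated control (100%). GI50 (concentration giving 50% of maximal inhibition of proliferation) and TGI (concentration giving total growth inhibition) were derived from the curves.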

[14] = system: LOX IMVI; assay: Growth inhibition of human LOX IMVI cells assessed as cell growth at 100 uM incubated for 48 hrs by sulforhodamine B assay relative to control; details: read-out: Activity
[15] = system: SK-MEL-28; assay: Growth inhibition of human SK-MEL-28 cells assessed as cell growth at 0.01 uM incubated for 48 hrs by sulforhodamine B assay relative to control; details: read-out: Activity
[16] = system: K562; assay: Growth inhibition of human K562 cells assessed as cell growth at 0.1 uM incubated for 48 hrs by sulforhodamine B assay relative to control; details: read-out: Activity
[17] = system: Malme-3M; assay: Growth inhibition of human Malme-3M cells assessed as cell growth at 0.1 uM incubated for 48 hrs by sulforhodamine B assay relative to control; details: read-out: Activity
[18] = system: ACHN; assay: Growth inhibition of human ACHN cells assessed as cell growth at 0.1 uM incubated for 48 hrs by sulforhodamine B assay relative to control; details: read-out: Activity
[19] = system: U-251; assay: Growth inhibition of human U-251 cells assessed as cell growth at 1 uM incubated for 48 hrs by sulforhodamine B assay relative to control; details: read-out: Activity
[20] = system: MDA-MB-435; assay: Growth inhibition of human MDA-MB-435 cells assessed as cell growth at 1 uM incubated for 48 hrs by sulforhodamine B assay relative to control; details: read-out: Activity
[21] = system: SF-295; assay: Growth inhibition of human SF-295 cells assessed as cell growth at 0.01 uM incubated for 48 hrs by sulforhodamine B assay relative to control; details: read-out: Activity
[22] = system: SF-539; assay: Growth inhibition of human SF-539 cells assessed as cell growth at 1 uM incubated for 48 hrs by sulforhodamine B assay relative to control; details: read-out: Activity
[23] = system: T47D; assay: Growth inhibition of human T47D cells assessed as cell growth at 100 uM incubated for 48 hrs by sulforhodamine B assay relative to control; details: read-out: Activity
[24] = system: MDA-MB-468; assay: Growth inhibition of human MDA-MB-468 cells assessed as cell growth at 1 uM incubated for 48 hrs by sulforhodamine B assay relative to control; details: read-out: Activity
[25] = system: OVCAR-3; assay: Growth inhibition of human OVCAR-3 cells assessed as cell growth at 0.01 uM incubated for 48 hrs by sulforhodamine B assay relative to control; details: read-out: Activity
[26] = system: KM12; assay: Growth inhibition of human KM12 cells incubated for 48 hrs by sulforhodamine B assay; method in brief: as §1
[27] = system: A498; assay: Growth inhibition of human A498 cells assessed as cell growth at 100 uM incubated for 48 hrs by sulforhodamine B assay relative to control; details: read-out: Activity; method in brief: as §2
[28] = system: HOP-92; assay: Growth inhibition of human HOP-92 cells assessed as cell growth at 0.01 uM incubated for 48 hrs by sulforhodamine B assay relative to control; details: read-out: Activity
[29] = system: SK-MEL-2; assay: Growth inhibition of human SK-MEL-2 cells incubated for 48 hrs by sulforhodamine B assay
Method in brief: (§3)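 NCI DTP 60-line human tumour panel. Dose-response curves were run only for ligands active in the initial 10 µM screen. GI50 (concentration giving 50% of maximal inhibition of proliferation) and TGI (concentration giving total growth inhibition) were derived from these curves.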

[30] = system: RPMI-8226; assay: Growth inhibition of human RPMI-8226 cells incubated for 48 hrs by sulforhodamine B assay; method in brief: as §3
[31] = system: IGROV-1; assay: Growth inhibition of human IGROV-1 cells assessed as cell growth at 0.1 uM incubated for 48 hrs by sulforhodamine B assay relative to control; details: read-out: Activity
[32] = system: A549; assay: Growth inhibition of human A549/ATCC cells assessed as cell growth at 1 uM incubated for 48 hrs by sulforhodamine B assay relative to control; details: read-out: Activity; method in brief: as §2
[33] = system: U-251; assay: Growth inhibition of human U-251 cells assessed as cell growth at 0.1 uM incubated for 48 hrs by sulforhodamine B assay relative to control; details: read-out: Activity
[34] = system: UACC-62; assay: Growth inhibition of human UACC-62 cells assessed as cell growth at 0.01 uM incubated for 48 hrs by sulforhodamine B assay relative to control; details: read-out: Activity
[35] = system: NCI-H23; assay: Growth inhibition of human NCI-H23 cells assessed as cell growth at 1 uM incubated for 48 hrs by sulforhodamine B assay relative to control; details: read-out: Activity

## CCc1ccccc1NC(=O)c1sc2nc3c(cc2c1N)C(=O)CCC3
[1]
  growth at 0.1 µM: 100%
[2]
  growth at 100 µM: 11%
[3]
  growth at 100 µM: -8%
[4]
  growth at 100 µM: -5%
[5]
  growth at 1 µM: 45%
[6]
  growth at 1 µM: 18%
[7]
  growth at 100 µM: -6%
[8]
  GI50: 0.312 µM
  TGI: > 100 µM
  CC50: > 100 µM
[9]
  growth at 100 µM: 12%
[10]
  growth at 100 µM: -17%
[11]
  growth at 100 µM: 7%
[12]
  growth at 0.1 µM: 88%
[13]
  GI50: 0.0188 µM
  TGI: > 100 µM
  CC50: > 100 µM
[14]
  growth at 100 µM: 24%
[15]
  growth at 0.01 µM: 88%
[16]
  growth at 0.1 µM: 63%
[17]
  growth at 0.1 µM: 84%
[18]
  growth at 0.1 µM: 92%
[19]
  growth at 1 µM: 33%
[20]
  growth at 1 µM: -53%
[21]
  growth at 0.01 µM: 86%
[22]
  growth at 1 µM: 11%
[23]
  growth at 100 µM: -5%
[24]
  growth at 1 µM: -4%
[25]
  growth at 0.01 µM: 107%
[26]
  GI50: 0.402 µM
  LC50: > 100 µM
  TGI: > 100 µM
[27]
  growth at 100 µM: -10%
[28]
  growth at 0.01 µM: 87%
[29]
  LC50: > 100 µM
  TGI: > 100 µM
[30]
  GI50: 0.853 µM
  LC50: > 100 µM
  TGI: ≥ 100 µM
[31]
  growth at 0.1 µM: 102%
[32]
  growth at 1 µM: 39%

## Cc1ccc(NC(=O)c2sc3nc4c(cc3c2N)C(=O)CCC4)cc1C
[1]
  growth at 0.1 µM: 101%
[2]
  growth at 100 µM: 42%
[3]
  growth at 100 µM: -1%
[4]
  growth at 100 µM: 28%
[5]
  growth at 1 µM: 37%
[6]
  growth at 1 µM: 19%
[7]
  growth at 100 µM: 2%
[8]
  GI50: 0.339 µM
  TGI: > 100 µM
  CC50: > 100 µM
[9]
  growth at 100 µM: 18%
[10]
  growth at 100 µM: 20%
[11]
  growth at 100 µM: 4%
[12]
  growth at 0.1 µM: 82%
[13]
  GI50: 0.0239 µM
  TGI: > 100 µM
  CC50: > 100 µM
[14]
  growth at 100 µM: 20%
[15]
  growth at 0.01 µM: 99%
[16]
  growth at 0.1 µM: 118%
[17]
  growth at 0.1 µM: 86%
[18]
  growth at 0.1 µM: 95%
[19]
  growth at 1 µM: 42%
[20]
  growth at 1 µM: -58%
[21]
  growth at 0.01 µM: 91%
[22]
  growth at 1 µM: 21%
[23]
  growth at 100 µM: -13%
[24]
  growth at 1 µM: -9%
[25]
  growth at 0.01 µM: 102%
[26]
  GI50: 0.479 µM
  LC50: > 100 µM
  TGI: > 100 µM
[33]
  growth at 0.1 µM: 92%
[27]
  growth at 100 µM: -17%
[28]
  growth at 0.01 µM: 87%
[29]
  GI50: 0.463 µM
  LC50: > 100 µM
  TGI: > 100 µM
[30]
  GI50: 1.43 µM
  LC50: > 100 µM
[31]
  growth at 0.1 µM: 99%
[32]
  growth at 1 µM: 40%

## CCc1cccc(C)c1NC(=O)c1sc2nc3c(cc2c1N)C(=O)CCC3
[1]
  growth at 0.1 µM: 104%
[3]
  growth at 100 µM: -18%
[4]
  growth at 100 µM: -1%
[34]
  growth at 0.01 µM: 96%
[5]
  growth at 1 µM: 47%
[6]
  growth at 1 µM: 17%
[7]
  growth at 100 µM: -7%
[8]
  GI50: 0.36 µM
  TGI: ≥ 100 µM
  CC50: > 100 µM
[9]
  growth at 100 µM: 14%
[10]
  growth at 100 µM: 11%
[11]
  growth at 100 µM: -17%
[12]
  growth at 0.1 µM: 91%
[13]
  GI50: 0.795 µM
  TGI: > 100 µM
  CC50: > 100 µM
[14]
  growth at 100 µM: 8%
[15]
  growth at 0.01 µM: 90%
[16]
  growth at 0.1 µM: 89%
[17]
  growth at 0.1 µM: 86%
[18]
  growth at 0.1 µM: 97%
[19]
  growth at 1 µM: 37%
[20]
  growth at 1 µM: -50%
[35]
  growth at 1 µM: 42%
[21]
  growth at 0.01 µM: 89%
[22]
  growth at 1 µM: 8%
[23]
  growth at 100 µM: -10%
[24]
  growth at 1 µM: -8%
[25]
  growth at 0.01 µM: 101%
[26]
  GI50: 0.413 µM
  LC50: > 100 µM
  TGI: > 100 µM
[33]
  growth at 0.1 µM: 90%
[27]
  growth at 100 µM: -16%
[28]
  growth at 0.01 µM: 82%
[30]
  GI50: 0.0141 µM
  LC50: > 100 µM
  TGI: ≥ 100 µM
[31]
  growth at 0.1 µM: 104%
[32]
  growth at 1 µM: 37%
